Only some compounds are listed: those with a hit (about 4.1% of all), similar ones and a draw of the others.
KCC2 mod – modulators of human KCC2 chloride dependent transport. KCC2 cells, thallium flux FluoZin-2 fluorescence. Q9H2X9. 190,000 compounds, 2.2% hits. B-score of Tl+ flux slope (higher = more flux/activation; lower = inhibition) at 10 µM;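 active = thallium flux slope and its plate-corrected score both differing from the plate sample mean at a set confidence after two filtering rounds, in either direction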;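 note: slope of fluorescence scaled to starting intensity during 10 to 20 s after thallium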
hERG protect – hERG (human) protection from proarrhythmic block; Q12809; CHO-hERG, FluxOR thallium flux, dofetilide IC70 present; activation (rescue from dofetilide block), less the hit threshold, % at 10 µM; 310,000 compounds, 0.51% hits;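 active = activation above the mean of controls blocked by dofetilide plus 5 SD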;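 note: thallium influx through hERG after potassium depolarization seen as dye fluorescence rise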
KCNQ1 inh – human KCNQ1 channel inhibition | P51787 | CHO-K1 KCNQ1, FluxOR thallium flux fluorescence; hits give high values | B-score at 10 µM | 310,000 compounds, 1.3% hits | AID 2642;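 active = compounds whose thallium flux B-score, printed positive for inhibition, exceeds three library SD while starting fluorescence stays within three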;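 note: channel opened by potassium depolarization with thallium stimulus after 20 min compound exposure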
KCNQ1 pot – potentiators or activators of human KCNQ1 potassium channel | P51787 | CHO-K1 KCNQ1, thallium flux FluxOR fluorescence; hits give high values | B-score at 10 µM | 310,000 compounds, 0.35% hits | AID 2648;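 active = fluorescence ratio B-score, a plate-corrected score, at least three library SD, with initial intensity B-score within 5 SD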
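Doses: Single concentration per compound, DMSO matched to controls | Test system: KCNQ1-transfected CHO-K1 cells | Timing: 90 min dye loading and 20 min compound exposure, both at room temperature | Measured by: Kinetic FluxOR thallium fluorescence, 10-s 1-Hz baseline, 110-s post-stimulus read | Medium: Assay buffer with matched DMSO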
KCNK9 block – human KCNK9 channel inhibition | 310,000 compounds, 1.2% hits | AID 488922 | B-score at 10 µM | HEK293 KCNK9, FluxOR thallium flux fluorescence; hits give low values;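 active = ratio B-score over 3 SD below the library mean, with starting fluorescence within 5 SD of its mean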;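 note: negative B-score means less thallium flux so channel inhibition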
KCNK3 inh – human KCNK3 channel inhibition, primary screen; CHO-KCNK3 thallium flux, FluxOR fluorescence; hits give low values; 340,000 compounds, 0.84% hits; B-score at 10 µM; O14649;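 active = B-score under library mean minus 4 SD, starting fluorescence ratio at most library mean plus 5 SD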;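 note: more negative B-score means stronger inhibition of thallium flux through KCNK3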
Target sequence (O14649 whole entry, looked up): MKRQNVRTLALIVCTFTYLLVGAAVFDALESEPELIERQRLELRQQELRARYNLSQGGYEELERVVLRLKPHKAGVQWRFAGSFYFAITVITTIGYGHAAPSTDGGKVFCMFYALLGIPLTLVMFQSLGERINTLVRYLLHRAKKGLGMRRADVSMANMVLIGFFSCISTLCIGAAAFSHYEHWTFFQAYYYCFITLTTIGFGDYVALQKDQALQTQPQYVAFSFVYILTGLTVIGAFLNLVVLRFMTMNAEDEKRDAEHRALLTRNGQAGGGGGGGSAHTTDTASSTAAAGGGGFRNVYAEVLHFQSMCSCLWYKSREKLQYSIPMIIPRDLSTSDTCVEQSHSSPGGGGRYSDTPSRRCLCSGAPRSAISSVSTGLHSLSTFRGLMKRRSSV
Hits are given with their value; – = inactive; · = no result given.

SMILES | KCC2 mod | hERG protect | KCNQ1 inh | KCNQ1 pot | KCNK9 block | KCNK3 inh
Cc1ccc(Nc2cc(C)nn2-c2nc(C)cc(=O)[nH]2)cc1 | · | 20 | – | 32 | – | –
c1ccc(-c2csc(N3CCN(c4ccccn4)CC3)n2)cc1 | – | – | – | – | -6.7 | –
C=C(C)Cn1cnc2cc(C)c(C)cc21 | · | 8.6 | – | – | – | –
COc1cc(CN2CCN(CCOCCO)CC2)cc(OC)c1OC | – | – | – | – | – | –
O[C@@H]1[C@@H](O)C=C2CCN3Cc4cc5c(cc4[C@H]1C23)OCO5 (some centres undefined) | · | · | · | · | · | –
O=C(CCSc1nnc(-c2ccco2)o1)N1CCOCC1 | – | 5.7 | – | – | – | –
Cc1ccc(C(=O)Nc2nc(=O)n(C(=O)C3CC3)s2)cc1 | · | 5.0 | – | – | – | –
C=CCNC(=O)N1CCc2[nH]c3ccc(F)cc3c2C1 | · | – | – | – | – | –
CCc1cc(C(=O)NNC(=S)Nc2ccccc2C)cs1 | – | – | – | – | – | –
CC(C)c1nnc(NC(=O)C2CCCN2C(=O)Nc2ccccc2F)s1 (centres undefined) | – | – | – | – | – | –
Cc1ccc(-c2ccc(SCC(=O)c3ccccc3)nn2)cc1 | – | – | – | – | – | –
COc1ccccc1C1CCN(Cc2ccc(Cl)cc2Cl)CC1 | · | – | – | – | – | –
O=C(NNS(=O)(=O)c1ccc([N+](=O)[O-])cc1)c1ccc2ccccc2c1O | · | – | 7 | – | – | –
CCC(=O)NNc1ncnc2c1cnn2-c1ccccc1 | – | – | – | – | – | –
CSc1nc2ccccc2n1CC(=O)Nc1cc(C(F)(F)F)ccc1N1CCOCC1 | – | – | – | – | -7.8 | –
Cc1nc(SCC(=O)c2ccccc2)c(C#N)c(-c2ccco2)c1C(=O)NCc1ccco1 | – | – | 6 | – | – | –
CCCCCc1ccc(-c2ccc(/C=C/C(=O)O)cc2)nc1 | – | – | – | – | – | –
c1ccc(C2=Nc3c(ccc4ccccc34)C(c3ccncc3)=NN2)cc1 | · | – | – | – | -7.7 | –
O=C(N/N=C/c1cc([N+](=O)[O-])c(N2CCOCC2)cc1N1CCOCC1)c1cccnc1 | – | – | – | – | – | –
O=C(OCCN1CCN(c2ncc(C(F)(F)F)cc2Cl)CC1)c1ccc(Cl)cc1 | · | – | – | – | – | –
CCn1c2ccccc2c2cc(N=C3SC(CC(=O)Nc4ccccc4OC)C(=O)N3CCOC)ccc21 (centres undefined) | – | – | – | – | -7.1 | –
Cc1cccc(C(=O)NC(=S)N2CCc3ccccc3C2)c1 | 125 | 21 | – | 13 | – | –
O=C(Nc1ccccc1N1CCOCC1)c1cc(-c2ccncc2)nc2ccccc12 | – | – | – | – | – | –
O=C(NC(=S)Nc1ccccc1N1CCCC1)c1ccc([N+](=O)[O-])cc1 | 42 | 8.1 | – | 8 | – | –
O=[N+]([O-])c1ccc(O)c(Nc2ncnc3ccc(Br)cc23)c1 | – | – | 7 | – | – | –
SMILES | KCC2 mod | hERG protect | KCNQ1 inh | KCNQ1 pot | KCNK9 block | KCNK3 inh
Nc1cccc(-c2nc3ccc(C(=O)c4ccccc4)cc3[nH]2)c1 | · | – | – | – | – | –
CC(=O)c1cc(-c2ccccc2)n(CC(=O)N2CCCCC2)c1C | – | – | – | – | – | –
CCOc1cc(C)cc2oc(=O)cc(-c3ccccc3)c12 | – | – | – | – | -7 | –
CN(C)c1ncc(S(=O)(=O)c2ccc(Cl)cc2)c(-c2ccc(Cl)cc2Cl)n1 | – | – | – | – | – | –
CCc1cc(C(=O)OC)c(NC(=O)CN2CCN(C(=O)c3ccco3)CC2)s1 | · | – | – | – | – | –
C#Cc1ccc(CN2CCC(C(=O)Nc3ccc(Oc4ccccc4)nc3)CC2)cc1 | · | – | 6 | – | – | –
COc1ccc(NC(=O)c2sc(SCc3ccccc3)nc2N)cc1 | – | – | – | – | – | –
FC(F)(F)C1=CC(c2ccc(Cl)cc2)=NCCN1 | – | – | – | – | – | –
O=C(CNc1cccc(C(F)(F)F)c1)Nc1cccc(S(=O)(=O)N2CCCC2)c1 | · | · | · | · | · | -9.3
Cc1ccc(CN2CCNC(=O)C2CC(=O)O)cc1 (centres undefined) | · | – | – | – | – | –
CS(=O)(=O)c1nc(-c2ccc(F)cc2)cc(C(F)(F)F)n1 | – | – | – | – | – | –

Screening data as filed in PubChem BioAssay.
